Test results: ChEMBL document CHEMBL1156783, “Synthesis, biological evaluation, X-ray structure, and pharmacokinetics of aminopyrimidine c-jun-N-terminal kinase (JNK) inhibitors” (J Med Chem, 2010)
Active and inactive are the calls of the source. No cut-off for these calls is given here.

Columns and labels:
[1] = Inhibition of p38 kinase by time resolved fluorescence assay
Summary of the method: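 Commercial recombinant p38 in a homogeneous time-resolved fluorescence biochemical assay run per an earlier protocol. IC50 is the average of three or more experiments.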

[2] = molecular target: Mitogen-activated protein kinase 8 (Homo sapiens, UniProt P45983); test: Inhibition of JNK1 by time resolved fluorescence assay
[3] = test system: Jurkat; test: Inhibition of IL-2 release in human Jurkat cells at 10 uM; assay type: functional
[4] = Selectivity ratio of IC50 for JNK3 over IC50 for p38 kinase
[5] = Selectivity ratio of IC50 for JNK1 over IC50 for p38 kinase
[6] = Inhibition of c-jun phosphorylation in rat INS-1 cells; assay type: cell-based; conditions: INS1
[7] = molecular target: Mitogen-activated protein kinase 10 (Homo sapiens, UniProt P53779); test: Inhibition of JNK3 by time resolved fluorescence assay
[8] = molecular target: Mitogen-activated protein kinase kinase kinase 10 (Homo sapiens) (UniProt Q02779); test: Inhibition of MLK2 at 3 uM
Summary of the method: (§1)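 Counterscreen in a biochemical panel of 400 kinases. Each kinase was tested at a single inhibitor level of 3 μM, and percent inhibition was recorded.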

[9] = molecular target: Mitogen-activated protein kinase kinase kinase 9 (Homo sapiens) (UniProt P80192); test: Inhibition of MLK1 at 3 uM; summary of the method: as §1
[10] = molecular target: Mitogen-activated protein kinase kinase kinase 3 (Homo sapiens) (UniProt Q99759); test: Inhibition of MAPK3K3 at 3 uM; summary of the method: as §1
[11] = molecular target: Mitogen-activated protein kinase kinase kinase 4 (Homo sapiens) (UniProt Q9Y6R4); test: Inhibition of MAPK3K4 at 3 uM; summary of the method: as §1
[12] = molecular target: Dual specificity mitogen-activated protein kinase kinase 7 (Homo sapiens) (UniProt O14733); test: Inhibition of MKK7 at 3 uM
[13] = molecular target: Mitogen-activated protein kinase kinase kinase 11 (Homo sapiens) (UniProt Q16584); test: Inhibition of MLK3 at 3 uM; summary of the method: as §1
[14] = molecular target: Mitogen-activated protein kinase kinase kinase 2 (Homo sapiens) (UniProt Q9Y2U5); test: Inhibition of MAPK3K2 at 3 uM; summary of the method: as §1
[15] = molecular target: Dual specificity mitogen-activated protein kinase kinase 4 (Homo sapiens) (UniProt P45985); test: Inhibition of MKK4 at 3 uM
[16] = molecular target: Mitogen-activated protein kinase kinase kinase 1 (Homo sapiens) (UniProt Q13233); test: Inhibition of MAPK3K1 at 3 uM; summary of the method: as §1
[17] = Inhibition of streptozotocin-induced H2O2 production in rat INS1(823/13) cells treated 30 mins before streptozotocin challenge measured after 4 hrs; assay type: functional, cell-based
Summary of the method: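 Rat insulinoma INS1 823/13 cells in RPMI 1640 with 10% FBS were plated and left overnight at 37 °C. Compound in DMSO was added 30 min before 4 mM STZ and kept through 4 h of STZ at 37 °C. Cells were loaded with 5 μM CM-H2DCFDA for 1 h, and fluorescence was read at 495/525 nm. Signal was normalized to STZ alone. A 12-point curve was fitted by four-parameter regression over four biological replicates run in duplicate.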

[18] = molecular target: Mitogen-activated protein kinase kinase kinase 5 (Homo sapiens) (UniProt Q99683); test: Inhibition of ASK1 at 3 uM
[19] = Metabolic stability in mouse liver microsomes at 1 uM by LC-MS/MS analysis; assay type: ADME, Microsome
[20] = molecular target: T1, CYP1A2 (Homo sapiens, UniProt P05177); test: Inhibition of human CYP1A2 at 10 uM after 15 mins; assay type: ADME
T1 sequence (P05177 whole entry): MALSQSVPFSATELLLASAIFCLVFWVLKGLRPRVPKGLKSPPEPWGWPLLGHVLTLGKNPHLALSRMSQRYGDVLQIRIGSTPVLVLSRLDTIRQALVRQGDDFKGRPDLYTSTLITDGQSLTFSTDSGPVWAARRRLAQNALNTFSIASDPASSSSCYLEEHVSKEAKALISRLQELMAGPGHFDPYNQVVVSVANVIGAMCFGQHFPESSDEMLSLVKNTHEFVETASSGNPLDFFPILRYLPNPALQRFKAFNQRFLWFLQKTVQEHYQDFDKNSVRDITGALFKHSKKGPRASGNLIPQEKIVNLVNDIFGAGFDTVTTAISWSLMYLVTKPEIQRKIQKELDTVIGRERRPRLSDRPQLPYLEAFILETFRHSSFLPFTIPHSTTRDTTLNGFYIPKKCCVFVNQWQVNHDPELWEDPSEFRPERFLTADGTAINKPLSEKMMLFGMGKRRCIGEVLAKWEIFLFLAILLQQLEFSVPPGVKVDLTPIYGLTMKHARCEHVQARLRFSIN

[21] = molecular target: CYP2D6 (Homo sapiens, UniProt P10635); test: Inhibition of human CYP2D6 at 10 uM after 15 mins; assay type: ADME
[22] = test system: Rattus norvegicus; test: Oral bioavailability in Sprague-Dawley rat at 2 mg/kg; assay type: ADME, organism-based; conditions: in vivo
Summary of the method: (§2)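 Sprague-Dawley rats (n = 3) given 1 mg/kg i.v. and 2 mg/kg oral gavage. Blood was drawn into EDTA at 5, 15, 30 min and 1, 2, 4, 6, 8 h. Plasma proteins were precipitated with acetonitrile and drug was measured by LC-MS/MS. Cmax, AUC, t1/2, CL, Vd and oral bioavailability came from noncompartmental analysis.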

[23] = Half life in Sprague-Dawley rat at 1 mg/kg, iv and 2 mg/kg, po; assay type: ADME, organism-based; conditions: in vivo; summary of the method: as §2
[24] = Volume of distribution in Sprague-Dawley rat at 1 mg/kg, iv and 2 mg/kg, po; assay type: ADME, organism-based; conditions: in vivo; summary of the method: as §2
[25] = AUC in Sprague-Dawley rat at 2 mg/kg, po; assay type: ADME, organism-based; parameters: dose 2 mg/kg, route oral; conditions: plasma
[26] = test system: Liver microsomes; test: Metabolic stability in human liver microsomes at 1 uM by LC-MS/MS analysis; assay type: ADME, Microsome
[27] = molecular target: CYP3A4 (Homo sapiens, UniProt P08684); test: Inhibition of human CYP3A4 at 10 uM after 15 mins; assay type: ADME
[28] = test system: Liver microsomes; test: Metabolic stability in rat liver microsomes at 1 uM by LC-MS/MS analysis; assay type: ADME, Microsome
[29] = Cmax in Sprague-Dawley rat at 2 mg/kg, po; assay type: ADME, organism-based; parameters: dose 2 mg/kg, route oral; conditions: in vivo
[30] = molecular target: CYP2C9 (Homo sapiens, UniProt P11712); test: Inhibition of human CYP2C9 at 10 uM after 15 mins; assay type: ADME
[31] = Plasma clearance in Sprague-Dawley rat at 1 mg/kg, iv and 2 mg/kg, po; assay type: ADME, organism-based; summary of the method: as §2
[32] = test system: Plasma; test: Protein binding in mouse plasma; assay type: ADME, cell-free
[33] = test system: Plasma; test: Protein binding in monkey plasma; assay type: ADME, cell-free, Macaca mulatta; conditions: rhesus monkey
[34] = test system: Plasma; test: Protein binding in rat plasma; assay type: ADME, cell-free
[35] = test system: Plasma; test: Protein binding in dog plasma; assay type: ADME, cell-free, Canis lupus familiaris
[36] = test system: Plasma; test: Protein binding in human plasma; assay type: ADME, cell-free

Sequence of CYP3A4 (P08684 whole entry): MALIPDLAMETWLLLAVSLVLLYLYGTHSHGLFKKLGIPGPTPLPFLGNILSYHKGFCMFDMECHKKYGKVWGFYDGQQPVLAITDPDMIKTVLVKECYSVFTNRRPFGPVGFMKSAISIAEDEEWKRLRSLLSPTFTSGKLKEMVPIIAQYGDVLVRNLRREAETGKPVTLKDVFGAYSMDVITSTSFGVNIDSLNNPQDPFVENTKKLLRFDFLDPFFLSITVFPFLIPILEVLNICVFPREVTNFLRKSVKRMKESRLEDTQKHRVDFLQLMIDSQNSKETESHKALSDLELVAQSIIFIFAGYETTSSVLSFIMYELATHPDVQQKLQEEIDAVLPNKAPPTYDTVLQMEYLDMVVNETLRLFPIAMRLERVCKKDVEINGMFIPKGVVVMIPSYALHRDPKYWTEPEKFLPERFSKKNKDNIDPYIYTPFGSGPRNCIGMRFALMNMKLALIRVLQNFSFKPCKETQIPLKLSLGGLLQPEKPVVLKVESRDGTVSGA
Sequence of CYP2D6 (P10635 whole entry): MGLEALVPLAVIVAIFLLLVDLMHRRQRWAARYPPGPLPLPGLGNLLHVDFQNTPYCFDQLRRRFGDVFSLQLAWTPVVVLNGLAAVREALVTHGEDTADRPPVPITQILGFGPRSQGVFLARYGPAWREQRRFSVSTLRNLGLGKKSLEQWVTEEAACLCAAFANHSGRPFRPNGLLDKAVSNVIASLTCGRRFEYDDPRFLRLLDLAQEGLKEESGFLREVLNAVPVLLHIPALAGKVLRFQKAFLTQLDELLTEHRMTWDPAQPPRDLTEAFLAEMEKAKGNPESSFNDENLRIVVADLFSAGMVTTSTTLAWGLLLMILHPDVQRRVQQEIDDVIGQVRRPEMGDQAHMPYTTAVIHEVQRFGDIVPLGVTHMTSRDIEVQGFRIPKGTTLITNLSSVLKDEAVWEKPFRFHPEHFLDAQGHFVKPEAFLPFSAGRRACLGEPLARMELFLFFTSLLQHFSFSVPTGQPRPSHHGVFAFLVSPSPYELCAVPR
Sequence of Mitogen-activated protein kinase 8 (P45983 whole entry): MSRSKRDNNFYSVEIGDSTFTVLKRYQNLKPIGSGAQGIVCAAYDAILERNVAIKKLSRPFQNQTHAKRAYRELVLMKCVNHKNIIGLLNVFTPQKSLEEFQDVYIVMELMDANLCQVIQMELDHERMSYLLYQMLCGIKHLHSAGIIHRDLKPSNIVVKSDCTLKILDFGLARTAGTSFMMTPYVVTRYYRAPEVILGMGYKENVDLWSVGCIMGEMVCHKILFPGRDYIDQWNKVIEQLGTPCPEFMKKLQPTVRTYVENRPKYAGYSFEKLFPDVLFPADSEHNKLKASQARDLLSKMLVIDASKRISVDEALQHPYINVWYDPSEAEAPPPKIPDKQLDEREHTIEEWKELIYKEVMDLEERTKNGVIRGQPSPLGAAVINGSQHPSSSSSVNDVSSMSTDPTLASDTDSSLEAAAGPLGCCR
Sequence of CYP2C9 (P11712 whole entry): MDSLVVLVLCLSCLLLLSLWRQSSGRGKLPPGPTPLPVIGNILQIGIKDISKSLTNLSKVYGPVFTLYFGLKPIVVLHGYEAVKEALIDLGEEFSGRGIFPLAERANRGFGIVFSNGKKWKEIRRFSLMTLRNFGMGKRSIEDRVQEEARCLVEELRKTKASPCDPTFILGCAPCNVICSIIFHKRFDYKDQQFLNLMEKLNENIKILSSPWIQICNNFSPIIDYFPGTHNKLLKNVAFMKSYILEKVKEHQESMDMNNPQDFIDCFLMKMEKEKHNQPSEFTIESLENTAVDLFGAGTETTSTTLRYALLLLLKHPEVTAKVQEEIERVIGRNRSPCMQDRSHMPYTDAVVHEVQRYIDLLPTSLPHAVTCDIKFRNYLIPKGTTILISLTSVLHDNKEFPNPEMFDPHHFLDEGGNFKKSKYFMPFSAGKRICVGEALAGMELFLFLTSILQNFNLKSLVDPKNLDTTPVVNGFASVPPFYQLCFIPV
Sequence of Mitogen-activated protein kinase 10 (P53779 whole entry): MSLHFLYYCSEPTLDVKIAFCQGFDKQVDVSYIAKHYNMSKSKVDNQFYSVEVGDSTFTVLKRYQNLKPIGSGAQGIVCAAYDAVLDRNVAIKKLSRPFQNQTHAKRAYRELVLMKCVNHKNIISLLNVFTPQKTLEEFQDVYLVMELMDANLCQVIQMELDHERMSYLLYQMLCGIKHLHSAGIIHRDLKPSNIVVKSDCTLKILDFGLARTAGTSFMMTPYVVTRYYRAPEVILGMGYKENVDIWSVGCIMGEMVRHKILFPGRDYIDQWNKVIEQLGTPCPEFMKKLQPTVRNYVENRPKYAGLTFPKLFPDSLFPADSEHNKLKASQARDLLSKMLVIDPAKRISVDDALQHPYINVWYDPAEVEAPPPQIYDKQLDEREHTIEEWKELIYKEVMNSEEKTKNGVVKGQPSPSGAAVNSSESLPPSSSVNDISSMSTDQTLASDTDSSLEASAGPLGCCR
Sequence of Mitogen-activated protein kinase kinase kinase 9 (Homo sapiens) (P80192 whole entry, looked up): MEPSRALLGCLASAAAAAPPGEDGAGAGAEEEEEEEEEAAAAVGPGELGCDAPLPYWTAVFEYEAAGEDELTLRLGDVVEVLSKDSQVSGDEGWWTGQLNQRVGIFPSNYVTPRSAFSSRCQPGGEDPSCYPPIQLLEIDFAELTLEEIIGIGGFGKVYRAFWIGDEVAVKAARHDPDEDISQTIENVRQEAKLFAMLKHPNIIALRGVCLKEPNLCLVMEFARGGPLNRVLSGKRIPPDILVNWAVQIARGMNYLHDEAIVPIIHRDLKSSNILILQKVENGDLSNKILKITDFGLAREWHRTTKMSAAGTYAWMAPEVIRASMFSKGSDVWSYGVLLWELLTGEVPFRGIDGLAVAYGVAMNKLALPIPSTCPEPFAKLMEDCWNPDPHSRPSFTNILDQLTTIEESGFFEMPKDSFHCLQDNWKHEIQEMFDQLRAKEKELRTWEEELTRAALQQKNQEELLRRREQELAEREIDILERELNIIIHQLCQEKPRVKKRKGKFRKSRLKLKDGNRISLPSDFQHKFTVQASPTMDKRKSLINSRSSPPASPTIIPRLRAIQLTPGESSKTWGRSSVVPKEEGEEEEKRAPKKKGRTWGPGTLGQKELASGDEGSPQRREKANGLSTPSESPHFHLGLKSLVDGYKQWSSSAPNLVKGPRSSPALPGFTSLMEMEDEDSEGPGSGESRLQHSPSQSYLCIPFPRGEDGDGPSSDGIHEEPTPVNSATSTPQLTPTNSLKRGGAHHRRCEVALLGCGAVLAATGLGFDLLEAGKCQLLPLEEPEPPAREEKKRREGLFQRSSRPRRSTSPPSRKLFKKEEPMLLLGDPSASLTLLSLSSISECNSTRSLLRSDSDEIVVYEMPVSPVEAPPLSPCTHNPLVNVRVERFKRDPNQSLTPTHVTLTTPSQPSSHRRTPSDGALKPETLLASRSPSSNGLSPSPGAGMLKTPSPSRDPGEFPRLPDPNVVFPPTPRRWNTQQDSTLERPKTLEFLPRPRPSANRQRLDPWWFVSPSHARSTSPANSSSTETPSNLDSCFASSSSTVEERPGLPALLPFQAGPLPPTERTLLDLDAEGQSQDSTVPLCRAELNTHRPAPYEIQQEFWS
Sequence of Mitogen-activated protein kinase kinase kinase 2 (Homo sapiens) (Q9Y2U5 whole entry): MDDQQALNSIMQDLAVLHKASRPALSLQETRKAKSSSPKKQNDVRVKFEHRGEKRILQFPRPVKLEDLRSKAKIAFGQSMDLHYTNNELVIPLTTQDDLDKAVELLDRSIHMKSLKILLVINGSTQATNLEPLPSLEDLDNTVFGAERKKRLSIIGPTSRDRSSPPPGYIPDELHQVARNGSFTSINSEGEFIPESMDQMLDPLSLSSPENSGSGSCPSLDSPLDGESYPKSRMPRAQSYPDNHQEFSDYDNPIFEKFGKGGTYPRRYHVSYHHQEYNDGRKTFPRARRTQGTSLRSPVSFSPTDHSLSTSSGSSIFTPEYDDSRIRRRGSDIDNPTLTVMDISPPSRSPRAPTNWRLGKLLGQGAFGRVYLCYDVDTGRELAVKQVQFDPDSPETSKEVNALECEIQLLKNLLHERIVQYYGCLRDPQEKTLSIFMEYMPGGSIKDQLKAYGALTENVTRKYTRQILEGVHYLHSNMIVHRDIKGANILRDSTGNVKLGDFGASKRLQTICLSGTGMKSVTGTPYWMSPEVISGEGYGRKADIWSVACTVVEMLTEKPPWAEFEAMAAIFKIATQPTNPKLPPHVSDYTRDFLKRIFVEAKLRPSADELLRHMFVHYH
Sequence of Dual specificity mitogen-activated protein kinase kinase 4 (Homo sapiens) (P45985 whole entry): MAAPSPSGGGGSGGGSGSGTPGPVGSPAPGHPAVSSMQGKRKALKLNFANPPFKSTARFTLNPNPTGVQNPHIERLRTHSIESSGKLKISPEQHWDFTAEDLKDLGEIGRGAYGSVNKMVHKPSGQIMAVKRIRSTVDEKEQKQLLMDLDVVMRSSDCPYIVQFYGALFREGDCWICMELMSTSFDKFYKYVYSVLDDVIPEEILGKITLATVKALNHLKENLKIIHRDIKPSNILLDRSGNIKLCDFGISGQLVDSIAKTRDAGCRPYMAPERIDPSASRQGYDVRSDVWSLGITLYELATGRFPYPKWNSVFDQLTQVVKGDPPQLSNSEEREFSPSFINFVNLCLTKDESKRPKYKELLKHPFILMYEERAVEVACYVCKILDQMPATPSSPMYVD
Sequence of Dual specificity mitogen-activated protein kinase kinase 7 (Homo sapiens) (O14733 whole entry): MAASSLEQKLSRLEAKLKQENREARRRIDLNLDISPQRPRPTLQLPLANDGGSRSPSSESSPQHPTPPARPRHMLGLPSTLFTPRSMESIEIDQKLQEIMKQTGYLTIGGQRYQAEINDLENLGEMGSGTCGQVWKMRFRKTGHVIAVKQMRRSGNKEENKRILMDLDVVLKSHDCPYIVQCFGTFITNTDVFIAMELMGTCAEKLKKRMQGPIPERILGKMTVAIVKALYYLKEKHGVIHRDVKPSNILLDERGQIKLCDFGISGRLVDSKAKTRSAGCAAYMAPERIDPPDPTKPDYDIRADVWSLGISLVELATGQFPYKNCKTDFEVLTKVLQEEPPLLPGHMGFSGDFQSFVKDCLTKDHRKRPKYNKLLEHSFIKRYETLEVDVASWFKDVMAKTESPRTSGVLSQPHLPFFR

Row | SMILES | IC50 [1] | IC50 [2] | IC50 [6] | IC50 [7] | Stability [19] | inhibition at 0.25 h, 10 µM [20] | inhibition at 0.25 h, 10 µM [21] | F [22] | half-life [23] | Vd [24] | AUC [25] | Stability [26] | inhibition at 0.25 h, 10 µM [27] | Stability [28] | Cmax [29] | inhibition at 0.25 h, 10 µM [30] | clearance [31] | also measured
1 | c1cncc(-c2ncn(-c3ccc(Nc4nccc(-c5cccc(N6CCOCC6)c5)n4)cc3)n2)c1 | > 20 µM | 0.097 µM |  |  |  |  |  |  |  |  |  |  |  |  |  |  |  | 
2 | N#C/C(=C1/Nc2ccccc2S1)c1ccnc(NCCc2cccnc2)n1 |  |  |  |  |  |  |  |  |  |  |  |  |  |  |  |  |  | inhibition at 10 µM [3]: 90%
3 | Cc1ncn(-c2ccc(Nc3nccc(-c4cc(C#N)cc(N5CCOCC5)c4)n3)cc2)n1 | > 20 µM | 0.054 µM | 0.089 µM | 0.079 µM |  |  |  |  |  |  |  |  |  |  |  |  |  | Ratio IC50 [4]: > 135; Ratio IC50 [5]: > 135
4 | Fc1cc(-c2cc[nH]/c(=N/c3ccc(-n4cnc(N5CCOCC5)n4)cc3)n2)cc(N2CCOCC2)c1 | > 20 µM |  | 0.054 µM |  |  |  |  |  |  |  |  |  |  |  |  |  |  | Activity [8]: inactive; Activity [9]: inactive; Activity [10]: inactive; Activity [11]: inactive; Activity [12]: inactive; Activity [13]: inactive; Activity [14]: inactive; Activity [15]: inactive; Activity [16]: inactive; IC50 [17]: 0.00081 µM; Activity [18]: inactive
5 | Cn1nnc(-c2ccc(Nc3nccc(-c4cc(C#N)cc(N5CCOCC5)c4)n3)cc2)n1 | > 20 µM | 0.045 µM |  | 0.14 µM | 26 min | -1% | 10% | 14% | 1.9 h | 3.3 L/kg | 240 nM·h | 17 min | 15% | 11 min | 0.07 µM | 7% | 2.64 L/h/kg | 
6 | c1cc(-c2ccnc(Nc3ccc(-n4ccnn4)cc3)n2)cc(N2CCOCC2)c1 | > 20 µM | 0.123 µM |  | 0.365 µM |  |  |  |  |  |  |  |  |  |  |  |  |  | 
7 | NC(=O)c1ccc(Nc2nccc(-c3ccccc3)n2)cc1 | > 20 µM |  |  |  |  |  |  |  |  |  |  |  |  |  |  |  |  | 
8 | Fc1cc(-c2ccnc(Nc3ccc(-n4cnc(N5CCOCC5)n4)cc3)n2)cc(N2CCOCC2)c1 |  | 0.099 µM |  |  | 21 min | 70% | 4% | 45% | 2.4 h | 2.5 L/kg | 1400 nM·h | 26 min | 89% | 41 min | 0.3 µM | 75% | 1.2 L/h/kg | PPB [32]: 92%; PPB [33]: 96%; PPB [34]: 98%; PPB [35]: 96%; PPB [36]: 92%
9 | CS(=O)(=O)Nc1ccc(-c2ccnc(Nc3ccc(-n4ccnn4)cc3)n2)cc1 | > 20 µM | 0.016 µM | 0.21 µM | 0.004 µM |  |  |  |  |  |  |  |  |  |  |  |  |  | 
10 | N#Cc1cc(-c2ccnc(Nc3ccc(-n4cnc(-c5ccccn5)n4)cc3)n2)cc(N2CCOCC2)c1 | > 20 µM | 0.039 µM |  | 0.079 µM | 51 min | 15% | -4% | 27% | 3 h | 0.6 L/kg | 5900 nM·h | 29 min | 33% | 47 min | 0.5 µM | -2% | 0.18 L/h/kg | 
11 | CN1CCN(c2ncn(-c3ccc(Nc4nccc(-c5cc(F)cc(N6CCOCC6)c5)n4)cc3)n2)CC1 | > 20 µM | 0.102 µM | 0.26 µM | 0.133 µM |  |  |  |  |  |  |  |  |  |  |  |  |  | 
12 | Cc1ncn(-c2ccc(Nc3nccc(-c4cccc(N5CCOCC5)c4)n3)cc2)n1 | > 20 µM | 0.113 µM | 0.281 µM | 0.39 µM | 5 min | 39% | 4% | 25% | 0.8 h | 0.4 L/kg | 2000 nM·h | 18 min | 48% | 17 min | 0.95 µM | 43% | 0.6 L/h/kg | 
13 | CS(=O)(=O)Nc1ccc(-c2ccnc(Nc3ccc(S(N)(=O)=O)cc3)n2)cc1 | > 20 µM |  |  |  |  |  |  |  |  |  |  |  |  |  |  |  |  | 
